Data as given in ChEMBL document CHEMBL1212805, “Evaluation of WLBU2 peptide and 3-O-octyl-sn-glycerol lipid as active ingredients for a topical microbicide formulation targeting Chlamydia trachomatis” (Antimicrob Agents Chemother, 2010).
Active and inactive are the calls of the source.

How the values were obtained:
Chlamydia trachomatis [1] = test: Antibacterial activity against Chlamydia trachomatis serovar L2 at 60.0 -3.75 uM after 5 mins by MCC assay in presence of simulated seminal fluid relative to control; assay type: functional, organism-based
Summary of the method: (§1)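 McCoy monolayers seeded 5 × 10⁴ cells/well the day before. Five 4-fold dilutions in SPG (from 120 μM, 60 μM final) mixed 1:1 with EBs (5 × 10⁶ IFU/ml) in VFS, SFS or HSA, giving final 50% VFS, 50% SFS or 5% HSA. After exposure, mix diluted 1:40 in SPG, then inoculated. Inhibition is relative to a no-drug control in the same fluid and exposure time.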

Chlamydia trachomatis [2] = test: Antibacterial activity against Chlamydia trachomatis serovar E at 60.0 - 3.75 uM after 5 mins by MCC assay in presence of simulated seminal fluid relative to control; assay type: functional, organism-based
Summary of the method: (§2)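 C. trachomatis serovar EBs (5 × 10⁶ IFU/ml) diluted in 100% VFS (zinc-free for SFS), 100% SFS or 10% HSA, mixed 1:1 with five 4-fold SPG dilutions (final 60 μM/30 mM top; 50% VFS, 50% SFS, 5% HSA). After 5 or 120 min, diluted 1:40, inoculated onto McCoy monolayers. Inclusions stained with anti-LPS/FITC after 36–48 h. Inhibition versus no-drug control in the same fluid; MCC is complete inhibition.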

Chlamydia trachomatis [3] = test: Antibacterial activity against Chlamydia trachomatis serovar L2 at 60.0 - 3.75 uM after 120 mins by MCC assay in presence of simulated vaginal fluid relative to control; assay type: functional, organism-based; summary of the method: as §2
Chlamydia trachomatis [4] = test: Antibacterial activity against Chlamydia trachomatis serovar D at 15 uM at pH 7 after 120 mins by MCC assay in presence of sucrose- phosphate-glutamate buffer; assay type: functional, organism-based
Summary of the method: (§3)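 Compounds and EBs were each diluted in SPG at pH 4, 5.5, 7 or 8 and mixed 1:1, so exposure pH was constant. Five 4-fold dilutions were used (top 60 μM peptide, 30 mM lipid). After 5 or 120 min, the mix was diluted 1:40 in pH 7.5 SPG and plated on McCoy cells. Inclusion counts were compared with a no-drug control at the same pH and time.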

Chlamydia trachomatis [5] = test: Antibacterial activity against Chlamydia trachomatis serovar D at 60.0 - 3.75 uM after 5 mins by MCC assay in presence of simulated seminal fluid relative to control; assay type: functional, organism-based; summary of the method: as §2
Chlamydia trachomatis [6] = test: Antibacterial activity against Chlamydia trachomatis serovar E at 60.0 - 3.75 uM after 5 mins by MCC assay in presence of simulated vaginal fluid relative to control; assay type: functional, organism-based; summary of the method: as §2
Chlamydia trachomatis [7] = test: Antibacterial activity against Chlamydia trachomatis serovar E at 60.0 -3.75 uM after 5 mins by MCC assay in presence of human serum albumin relative to control; assay type: functional, organism-based; summary of the method: as §2
Chlamydia trachomatis [8] = test: Antibacterial activity against Chlamydia trachomatis serovar D at 60.0 - 3.75 uM after 5 mins by MCC assay in presence of simulated vaginal fluid relative to control; assay type: functional, organism-based; summary of the method: as §2
Chlamydia trachomatis [9] = test: Antibacterial activity against Chlamydia trachomatis serovar L2 at 3.75 uM at pH 4 after 120 mins by MCC assay in presence of sucrose-phosphate-glutamate buffer relative to control; assay type: functional, organism-based; summary of the method: as §3
Chlamydia trachomatis [10] = test: Antibacterial activity against Chlamydia trachomatis serovar D at 60.0 - 3.75 uM after 120 mins by MCC assay in presence of simulated vaginal fluid relative to control; assay type: functional, organism-based; summary of the method: as §2
Chlamydia trachomatis [11] = test: Antibacterial activity against Chlamydia trachomatis serovar D at 15 uM at pH 4 after 120 mins by MCC assay in presence of sucrose- phosphate-glutamate buffer; assay type: functional, organism-based; summary of the method: as §3
Chlamydia trachomatis [12] = test: Antibacterial activity against Chlamydia trachomatis serovar L2 at 3.75 uM at pH 7 after 120 mins by MCC assay in presence of sucrose-phosphate-glutamate buffer relative to control; assay type: functional, organism-based; summary of the method: as §3
[13] = Cytotoxicity against mouse McCoy cells after 48 hrs at =<60 uM by MTT assay; assay type: cell-based
Summary of the method: (§4)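 Cytotoxicity was tested by running the MCC procedure without inoculum: compound diluted in half with SPG, then diluted 1:40 onto McCoy monolayers and incubated 48 h at 37°C. Read-out by Alamar Blue, MTT and LDH kits. SPG served as negative control and Triton X-100 as positive control. Nontoxic was defined as <10% toxicity in all methods.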

Chlamydia trachomatis [14] = test: Antibacterial activity against Chlamydia trachomatis serovar D at 3.75 uM at pH 4 after 120 mins by MCC assay in presence of sucrose- phosphate-glutamate buffer; assay type: functional, organism-based; summary of the method: as §3
[15] = Cytotoxicity against mouse McCoy cells after 48 hrs at =<60 uM by almar blue assay; assay type: cell-based; summary of the method: as §4
Chlamydia trachomatis [16] = test: Antibacterial activity against Chlamydia trachomatis serovar L2 at => 3.13 uM after 5 mins relative to control; assay type: functional
Chlamydia trachomatis [17] = test: Antibacterial activity against Chlamydia trachomatis serovar L2 at => 3.13 uM after 120 mins relative to control; assay type: functional
Chlamydia trachomatis [18] = test: Antibacterial activity against Chlamydia trachomatis serovar D at 15 uM at pH 7 after 120 mins by MCC assay in presence of sucrose-phosphate-glutamate buffer relative to contro; assay type: functional, organism-based; summary of the method: as §3
Chlamydia trachomatis [19] = test: Antibacterial activity against Chlamydia trachomatis serovar E at 60.0 - 3.75 uM after 120 mins by MCC assay in presence of simulated vaginal fluid relative to control; assay type: functional, organism-based; summary of the method: as §2
Chlamydia trachomatis [20] = test: Antibacterial activity against Chlamydia trachomatis serovar L2 at 60.0 - 3.75 uM after 120 mins by MCC assay in presence of human serum albumin relative to control; assay type: functional, organism-based; summary of the method: as §2
Chlamydia trachomatis [21] = test: Antibacterial activity against Chlamydia trachomatis serovar D at 60.0 - 3.75 uM after 120 mins by MCC assay in presence of simulated seminal fluid relative to control; assay type: functional, organism-based; summary of the method: as §2
Chlamydia trachomatis [22] = test: Antibacterial activity against Chlamydia trachomatis serovar D at 60.0 - 3.75 uM after 5 mins by MCC assay in presence of human serum albumin relative to control; assay type: functional, organism-based; summary of the method: as §2
Chlamydia trachomatis [23] = test: Antibacterial activity against Chlamydia trachomatis serovar L2 at 60.0 - 3.75 uM after 5 mins by MCC assay in presence of simulated vaginal fluid relative to control; assay type: functional, organism-based; summary of the method: as §1
Chlamydia trachomatis [24] = test: Antibacterial activity against Chlamydia trachomatis serovar E at 60.0 -3.75 uM after 120 mins by MCC assay in presence of human serum albumin relative to control; assay type: functional, organism-based; summary of the method: as §2
Chlamydia trachomatis [25] = test: Antibacterial activity against Chlamydia trachomatis serovar D at 60.0 - 3.75 uM after 120 mins by MCC assay in presence of human serum albumin relative to control; assay type: functional, organism-based; summary of the method: as §2
Chlamydia trachomatis [26] = test: Antibacterial activity against Chlamydia trachomatis serovar L2 at 50 uM after 120 mins relative to control; assay type: functional; settings: serovar L2, 2 h
Summary of the method: (§5)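 Serovar L2 EBs (5 × 10⁶ IFU/ml in SPG, pH 7.5) mixed 1:1 with ten 2-fold SPG dilutions (final 50 μM top peptide, 25 mM lipid), exposed 5 or 120 min, diluted 1:40, plated on McCoy cells; fixed with methanol after 36–48 h, anti-LPS/FITC stained. Triplicate wells, three fields each, three independent days; percent inhibition versus no-drug control ± SD.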

Chlamydia trachomatis [27] = test: Antibacterial activity against Chlamydia trachomatis serovar E at 60.0 - 3.75 uM after 120 mins by MCC assay in presence of simulated seminal fluid relative to control; assay type: functional, organism-based; summary of the method: as §2
Chlamydia trachomatis [28] = test: Antibacterial activity against Chlamydia trachomatis serovar L2 at 60.0 -3.75 uM after 120 mins by MCC assay in presence of simulated seminal fluid relative to control; assay type: functional, organism-based; summary of the method: as §1
Chlamydia trachomatis [29] = test: Antibacterial activity against Chlamydia trachomatis serovar D at 3.75 uM at pH 7 after 120 mins by MCC assay in presence of sucrose-phosphate-glutamate buffer relative to contro; assay type: functional, organism-based; summary of the method: as §3
Chlamydia trachomatis [30] = test: Antibacterial activity against Chlamydia trachomatis serovar L2 at 60.0 - 3.75 uM after 5 mins by MCC assay in presence of human serum albumin relative to control; assay type: functional, organism-based; summary of the method: as §1
Chlamydia trachomatis [31] = test: Antibacterial activity against Chlamydia trachomatis serovar L2 at 15 uM at pH 7 after 120 mins by MCC assay in presence of sucrose-phosphate-glutamate buffer relative to control; assay type: functional, organism-based; summary of the method: as §3
Chlamydia trachomatis [32] = test: Antibacterial activity against Chlamydia trachomatis serovar L2 at 50 uM after 5 mins relative to control; assay type: functional; settings: serovar L2, 5 min; summary of the method: as §5

Substance: H-RRWVRRVRRWVRRVVRVVRRWVRR-OH
- Activity (Chlamydia trachomatis [1]): inactive
- Activity (Chlamydia trachomatis [2]): inactive
- Activity (Chlamydia trachomatis [3]): inactive
- Activity (Chlamydia trachomatis [4]): inactive
- Activity (Chlamydia trachomatis [5]): inactive
- Activity (Chlamydia trachomatis [6]): inactive
- Activity (Chlamydia trachomatis [7]): inactive
- Activity (Chlamydia trachomatis [8]): inactive
- Activity (Chlamydia trachomatis [9]): inactive
- Activity (Chlamydia trachomatis [10]): inactive
- Activity (Chlamydia trachomatis [11]): inactive
- Activity (Chlamydia trachomatis [12]): inactive
- Activity [13]: Non-toxic
- Activity (Chlamydia trachomatis [14]): inactive
- Activity [15]: Non-toxic
- Activity (Chlamydia trachomatis [16]): >56%
- Activity (Chlamydia trachomatis [17]): >97%
- Activity (Chlamydia trachomatis [18]): inactive
- Activity (Chlamydia trachomatis [19]): inactive
- Activity (Chlamydia trachomatis [20]): inactive
- Activity (Chlamydia trachomatis [21]): inactive
- Activity (Chlamydia trachomatis [22]): inactive
- Activity (Chlamydia trachomatis [23]): inactive
- Activity (Chlamydia trachomatis [24]): inactive
- Activity (Chlamydia trachomatis [25]): inactive
- inhibition at 50 µM (Chlamydia trachomatis [26]): 99.9%
- Activity (Chlamydia trachomatis [27]): inactive
- Activity (Chlamydia trachomatis [28]): inactive
- Activity (Chlamydia trachomatis [29]): inactive
- Activity (Chlamydia trachomatis [30]): inactive
- Activity (Chlamydia trachomatis [31]): inactive
- inhibition at 50 µM (Chlamydia trachomatis [32]): 89.3%
